Measurements taken from paper PMC11310375 (EJNMMI Radiopharmacy and Chemistry, 2024).
Square brackets hold non-standard residues; d marks the D form. Peptide text beside a SMILES is read from it. * marks the point of attachment. AspCH2OCO(5-Me-thien-2-yl) = Cc1ccc(C(=O)OCC(=O)[C@H](CC(=O)O)N*)s1; Phe(F5) = N[C@@H](Cc1c(F)c(F)c(F)c(F)c1F)C(=O)O; X5 = Cc1cccc(C)c1C(=O)OCC(=O)[C@@H](CC(=O)O)N*; X4 = Cc1ccc(C(=O)OCC(=O)[C@@H](CC(=O)O)N*)s1; X2 = O=C(CCOCCOCCOCCOCCn1cc(CCCF)nn1)*; d(β3hL) = CC(C)C[C@@H](N)CC(=O)O; 3Pal = N[C@@H](Cc1cccnc1)C(=O)O; d3Pal = N[C@H](Cc1cccnc1)C(=O)O; X3 = O=C(CCCc1cn(CCF)nn1)*; X1 = O=C(Cn1cc(CCCF)nn1)*; Ahx = NCCCCCC(=O)O

How the values were obtained:
caspase-3 [1] = molecular target: T1, caspase-3 (Homo sapiens, UniProt P42574); assay: Biochemical inhibition assay, kinact/Ki with AMAC substrate; details: for kinact/KI: read-out: kinact/Ki C3
T1 sequence (P42574 29-175 limits assumed): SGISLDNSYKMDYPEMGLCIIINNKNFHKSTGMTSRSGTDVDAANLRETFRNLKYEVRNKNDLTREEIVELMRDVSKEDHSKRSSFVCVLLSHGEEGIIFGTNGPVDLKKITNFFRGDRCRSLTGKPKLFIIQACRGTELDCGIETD
T1 sequence (P42574 176-277 limits assumed): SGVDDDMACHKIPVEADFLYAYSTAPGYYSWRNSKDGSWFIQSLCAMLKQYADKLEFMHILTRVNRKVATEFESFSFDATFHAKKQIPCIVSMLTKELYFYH
Outline: (§1)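 Continuous fluorogenic inactivation assay with Ac-DEVD-AMAC at 100 μM final. Final enzyme concentrations were 1 nM caspase-3 and 5 nM caspase-7. Enzyme was added to substrate plus inhibitor, and fluorescence (ex 320/em 460) was read immediately. Progress curves were fit to F = -[v₀(1-exp(-kobst))/kobs-Fmax] to give kinact and Ki.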

caspase-6 = molecular target: T2, caspase-6 (Homo sapiens, UniProt P55212); assay: Biochemical inhibition assay, kinact/Ki with AMAC substrate; details: read-out: kinact/Ki C6
T2 sequence (P55212 24-179 limits assumed): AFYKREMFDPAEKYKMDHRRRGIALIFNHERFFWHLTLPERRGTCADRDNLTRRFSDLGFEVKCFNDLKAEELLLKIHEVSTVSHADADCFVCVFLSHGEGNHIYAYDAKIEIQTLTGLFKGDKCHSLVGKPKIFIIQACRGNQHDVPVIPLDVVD
T2 sequence (P55212 194-293 limits assumed): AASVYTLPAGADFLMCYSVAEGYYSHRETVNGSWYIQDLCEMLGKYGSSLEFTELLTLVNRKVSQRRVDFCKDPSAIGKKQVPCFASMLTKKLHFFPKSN
Outline: (§2)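 Caspase-8 (25 nM), caspase-9 (100 nM) and caspase-10 (20 nM) used Ac-IETD-AMAC; caspase-9 and caspase-10 buffers also had 0.7 M sodium citrate. Caspase-6 (25 nM) used Ac-VEID-AMAC. Fluorescence (ex 320/em 460) was read immediately, and progress curves were fit for kinact and Ki.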

caspase-7 = molecular target: T3, caspase-7 (Homo sapiens, UniProt P55210); assay: Biochemical inhibition assay, kinact/Ki with AMAC substrate; details: read-out: kinact/Ki C7
T3 sequence (P55210 24-198 limits assumed): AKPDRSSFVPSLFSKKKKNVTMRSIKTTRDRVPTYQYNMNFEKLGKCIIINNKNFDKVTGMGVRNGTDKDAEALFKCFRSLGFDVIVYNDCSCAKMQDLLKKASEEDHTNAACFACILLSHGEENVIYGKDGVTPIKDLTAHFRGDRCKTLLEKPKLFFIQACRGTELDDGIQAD
T3 sequence (P55210 207-303 limits assumed): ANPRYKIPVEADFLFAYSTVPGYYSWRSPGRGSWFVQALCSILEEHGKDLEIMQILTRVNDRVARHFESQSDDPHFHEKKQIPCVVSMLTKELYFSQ
Outline: as §1

caspase-9 = molecular target: T4, caspase-9 (Homo sapiens, UniProt P55211); assay: Biochemical inhibition assay, kinact/Ki with AMAC substrate; details: read-out: kinact/Ki C9
T4 sequence (P55211 1-315 limits assumed): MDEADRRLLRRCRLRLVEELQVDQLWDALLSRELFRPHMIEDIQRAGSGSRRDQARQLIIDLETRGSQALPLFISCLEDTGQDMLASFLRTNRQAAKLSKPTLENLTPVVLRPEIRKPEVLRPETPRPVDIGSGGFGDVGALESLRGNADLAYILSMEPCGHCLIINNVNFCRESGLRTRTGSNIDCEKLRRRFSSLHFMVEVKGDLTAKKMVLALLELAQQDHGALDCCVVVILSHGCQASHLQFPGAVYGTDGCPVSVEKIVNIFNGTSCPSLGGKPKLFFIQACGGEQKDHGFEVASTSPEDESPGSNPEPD
T4 sequence (P55211 331-416 limits assumed): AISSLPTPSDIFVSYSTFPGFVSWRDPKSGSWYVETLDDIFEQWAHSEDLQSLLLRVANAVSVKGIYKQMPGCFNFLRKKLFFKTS
Outline: as §2

caspase-10 = molecular target: T5, caspase-10 (Homo sapiens, UniProt Q92851); assay: as above; details: read-out: kinact/Ki C10
T5 sequence (Q92851 220-415 limits assumed): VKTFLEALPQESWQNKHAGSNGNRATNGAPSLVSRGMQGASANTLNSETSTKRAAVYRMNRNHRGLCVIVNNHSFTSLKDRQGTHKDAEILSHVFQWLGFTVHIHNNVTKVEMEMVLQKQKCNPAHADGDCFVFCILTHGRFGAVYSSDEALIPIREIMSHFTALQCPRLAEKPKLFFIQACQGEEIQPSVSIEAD
T5 sequence (Q92851 416-521 limits assumed): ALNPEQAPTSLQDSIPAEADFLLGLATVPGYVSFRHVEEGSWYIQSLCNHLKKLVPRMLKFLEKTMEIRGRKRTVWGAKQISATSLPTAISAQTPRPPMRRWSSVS
Outline: as §2

caspase-8 = caspase-8 (Homo sapiens, UniProt Q14790); assay: as above; details: read-out: kinact/Ki C8
Sequence of caspase-8 (Q14790 217-374 limits assumed): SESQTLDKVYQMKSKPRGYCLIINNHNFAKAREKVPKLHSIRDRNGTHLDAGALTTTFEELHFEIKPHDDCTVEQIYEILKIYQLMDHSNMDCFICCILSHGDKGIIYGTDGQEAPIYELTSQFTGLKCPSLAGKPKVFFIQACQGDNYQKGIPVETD
Sequence of caspase-8 (Q14790 385-479 limits assumed): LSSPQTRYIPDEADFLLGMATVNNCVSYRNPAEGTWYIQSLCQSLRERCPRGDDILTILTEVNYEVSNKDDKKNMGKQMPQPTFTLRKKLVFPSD
Outline: as §2

caspase-3 [2] = molecular target: T1, caspase-3; details: cited from earlier work

Row | Compound | kinact/KI (caspase-3 [1]) | kinact/KI (caspase-6) | kinact/KI (caspase-7) | kinact/KI (caspase-9) | kinact/KI (caspase-10) | kinact/KI (caspase-8) | inactivation rate on caspase-3 as compared to caspase-7 (caspase-3 [1]; ratio of kinact/Ki) | efficiency in inactivation of caspase-3, less than Ac-DEVD-KE (caspase-3 [2]; ref Solania et al. [2019]) | selectivity for caspase-3 against caspase-7 (caspase-3 [2]; ref Vickers et al. [2013]) | selectivity for caspase-3 against caspase-8 (caspase-3 [2]; ref Vickers et al. [2013])
1 | Cc1ccc(C(=O)OCC(=O)[C@@H](CC(=O)O)NC(=O)[C@@H](Cc2ccccc2)NC(=O)C[C@@H](CC(C)C)NC(=O)[C@@H](CC(=O)O)NC(=O)[C@@H](Cc2cccnc2)NC(=O)CCCCCNC(=O)CCCCCNC(=O)CCCc2cn(CCF)nn2)s1 [Inhibitor 1, (3R,6R,10R,13R,16R)-6-benzyl-13-(carboxymethyl)-35-(1-(2-fluoroethyl)-1H-1,2,3-triazol-4-yl)-10-isobutyl-3-(2-((5-methylthiophene-2-carbonyl)oxy)acetyl)-5,8,12,15,18,25,32-heptaoxo-16-(pyridin-3-ylmethyl)-4,7,11,14,17,24,31-heptaazapentatriacontanoic acid] ({X3-Ahx-Ahx}-[d3Pal][dD][d(β3hL)][dF]-X4) | 73500 M⁻¹ s⁻¹ | 200 M⁻¹ s⁻¹ | 200 M⁻¹ s⁻¹ | – | – | – | – | – | – | –
2 | Cc1cccc(C)c1C(=O)OCC(=O)[C@@H](CC(=O)O)NC(=O)[C@@H](Cc1ccccc1)NC(=O)C[C@@H](CC(C)C)NC(=O)[C@@H](CC(=O)O)NC(=O)[C@@H](Cc1cccnc1)NC(=O)CCCCCNC(=O)CCCCCNC(=O)CCCc1cn(CCF)nn1 [Inhibitor 3, (3R,6R,10R,13R,16R)-6-benzyl-13-(carboxymethyl)-3-(2-((2,6-dimethylbenzoyl)oxy)acetyl)-35-(1-(2-fluoroethyl)-1H-1,2,3-triazol-4-yl)-10-isobutyl-5,8,12,15,18,25,32-heptaoxo-16-(pyridin-3-ylmethyl)-4,7,11,14,17,24,31-heptaazapentatriacontanoic acid] ({X3-Ahx-Ahx}-[d3Pal][dD][d(β3hL)][dF]-X5) | 206000 M⁻¹ s⁻¹ | 5400 M⁻¹ s⁻¹ | 1000 M⁻¹ s⁻¹ | – | – | – | – | – | – | –
3 | Cc1ccc(C(=O)OCC(=O)[C@H](CC(=O)O)NC(=O)[C@H](Cc2ccccc2)NC(=O)[C@H](Cc2c(F)c(F)c(F)c(F)c2F)NC(=O)[C@H](CC(=O)O)NC(=O)[C@H](Cc2cccnc2)NC(=O)CNC(=O)[C@H](CCC(=O)O)NC(=O)CNC(=O)Cn2cc(CCCF)nn2)s1 [Inhibitor 4, (3S,6S,9S,12S,15S,21S)-6-benzyl-12-(carboxymethyl)-21-(2-(2-(4-(3-fluoropropyl)-1H-1,2,3-triazol-1-yl)acetamido)acetamido)-3-(2-((5-methylthiophene-2-carbonyl)oxy)acetyl)-5,8,11,14,17,20-hexaoxo-9-((perfluorophenyl)methyl)-15-(pyridin-3-ylmethyl)-4,7,10,13,16,19-hexaazatetracosanedioic acid] (X1-GEG[3Pal]D[Phe(F5)]F-{AspCH2OCO(5-Me-thien-2-yl)}) | 863000 M⁻¹ s⁻¹ | 200 M⁻¹ s⁻¹ | 71400 M⁻¹ s⁻¹ | 800 M⁻¹ s⁻¹ | 700 M⁻¹ s⁻¹ | 7200 M⁻¹ s⁻¹ | – | – | – | –
4 | Cc1ccc(C(=O)OCC(=O)[C@H](CC(=O)O)NC(=O)[C@H](Cc2ccccc2)NC(=O)[C@H](Cc2c(F)c(F)c(F)c(F)c2F)NC(=O)[C@H](CC(=O)O)NC(=O)[C@H](Cc2cccnc2)NC(=O)CCOCCOCCOCCOCCn2cc(CCCF)nn2)s1 [Inhibitor 5, (17S,20S,23S,26S,29S)-26-benzyl-20-(carboxymethyl)-1-(4-(3-fluoropropyl)-1H-1,2,3-triazol-1-yl)-29-(2-((5-methylthiophene-2-carbonyl)oxy)acetyl)-15,18,21,24,27-pentaoxo-23-((perfluorophenyl)methyl)-17-(pyridin-3-ylmethyl)-3,6,9,12-tetraoxa-16,19,22,25,28-pentaazahentriacontan-31-oic acid] (X2-[3Pal]D[Phe(F5)]F-{AspCH2OCO(5-Me-thien-2-yl)}) | 1.25e+06 M⁻¹ s⁻¹ | 300 M⁻¹ s⁻¹ | 106000 M⁻¹ s⁻¹ | 1000 M⁻¹ s⁻¹ | 600 M⁻¹ s⁻¹ | 13500 M⁻¹ s⁻¹ | – | – | – | –
5 | Cc1ccc(C(=O)OCC(=O)[C@H](CC(=O)O)NC(=O)[C@H](Cc2ccccc2)NC(=O)[C@H](Cc2c(F)c(F)c(F)c(F)c2F)NC(=O)[C@H](CC(=O)O)NC(=O)[C@H](Cc2cccnc2)NC(=O)CCCCCNC(=O)Cn2cc(CCCF)nn2)s1 [Inhibitor 6, (11S,14S,17S,20S,23S)-20-benzyl-14-(carboxymethyl)-1-(4-(3-fluoropropyl)-1H-1,2,3-triazol-1-yl)-23-(2-((5-methylthiophene-2-carbonyl)oxy)acetyl)-2,9,12,15,18,21-hexaoxo-17-((perfluorophenyl)methyl)-11-(pyridin-3-ylmethyl)-3,10,13,16,19,22-hexaazapentacosan-25-oic acid] ({X1-Ahx}-[3Pal]D[Phe(F5)]F-{AspCH2OCO(5-Me-thien-2-yl)}) | 851000 M⁻¹ s⁻¹ | 200 M⁻¹ s⁻¹ | 108000 M⁻¹ s⁻¹ | 900 M⁻¹ s⁻¹ | 900 M⁻¹ s⁻¹ | 7700 M⁻¹ s⁻¹ | – | – | – | –
6 | Cc1ccc(C(=O)OCC(=O)[C@H](CC(=O)O)NC(=O)[C@H](Cc2ccccc2)NC(=O)[C@H](Cc2c(F)c(F)c(F)c(F)c2F)NC(=O)[C@H](CC(=O)O)NC(=O)[C@H](Cc2cccnc2)NC(=O)CNC(=O)CNC(=O)CNC(=O)Cn2cc(CCCF)nn2)s1 [Inhibitor 7, (13S,16S,19S,22S,25S)-22-benzyl-16-(carboxymethyl)-1-(4-(3-fluoropropyl)-1H-1,2,3-triazol-1-yl)-25-(2-((5-methylthiophene-2-carbonyl)oxy)acetyl)-2,5,8,11,14,17,20,23-octaoxo-19-((perfluorophenyl)methyl)-13-(pyridin-3-ylmethyl)-3,6,9,12,15,18,21,24-octaazaheptacosan-27-oic acid] (X1-GGG[3Pal]D[Phe(F5)]F-{AspCH2OCO(5-Me-thien-2-yl)}) | 1.62e+06 M⁻¹ s⁻¹ | 300 M⁻¹ s⁻¹ | 117000 M⁻¹ s⁻¹ | 700 M⁻¹ s⁻¹ | 1000 M⁻¹ s⁻¹ | 15200 M⁻¹ s⁻¹ | 14 times | – | – | –
7 | Cc1ccc(C(=O)OCC(=O)[C@H](CC(=O)O)NC(=O)[C@H](Cc2ccccc2)NC(=O)[C@H](Cc2c(F)c(F)c(F)c(F)c2F)NC(=O)[C@H](CC(=O)O)NC(=O)[C@H](Cc2cccnc2)NC(=O)Cn2cc(CCCF)nn2)s1 [Inhibitor 8, (4S,7S,10S,13S,16S)-13-benzyl-7-(carboxymethyl)-1-(4-(3-fluoropropyl)-1H-1,2,3-triazol-1-yl)-16-(2-((5-methylthiophene-2-carbonyl)oxy)acetyl)-2,5,8,11,14-pentaoxo-10-((perfluorophenyl)methyl)-4-(pyridin-3-ylmethyl)-3,6,9,12,15-pentaazaoctadecan-18-oic acid] (X1-[3Pal]D[Phe(F5)]F-{AspCH2OCO(5-Me-thien-2-yl)}) | 549000 M⁻¹ s⁻¹ | – | 61000 M⁻¹ s⁻¹ | 400 M⁻¹ s⁻¹ | 700 M⁻¹ s⁻¹ | 5600 M⁻¹ s⁻¹ | – | – | – | –
8 | Ac-3Pal-Asp-βhLeu-Phe-Asp-KE [Ac-DW3-KE] | – | – | – | – | – | – | – | 500 times | 120 fold | 58 fold
